ChEMBL document CHEMBL3244165, “Improved synthesis and in vitro antiviral activities of 5-cyanouridine and 5-cyano-2'-deoxyuridine” (J Med Chem, 1977)

Assays:
Human alphaherpesvirus 1 [1] = assay: Antiviral activity against Herpes simplex virus 1 infected in human skin fibroblasts assessed as inhibition of virus-induced cytopathogenicity; format: functional
Human alphaherpesvirus 1 [2] = assay: Antiviral activity against Herpes simplex virus 1 infected in primary rabbit kidney cells assessed as inhibition of virus-induced cytopathogenicity; format: functional
[3] = tested on: Vesicular stomatitis virus; assay: Antiviral activity against Vesicular stomatitis virus infected in primary rabbit kidney cells assessed as inhibition of virus-induced cytopathogenicity; format: functional
[4] = Dissociation constant, pKa of the compound by spectrophotometric analysis; format: physicochemical
How it was run: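 Determined spectrophotometrically in Teorell-Stenhagen buffers.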

SMILES | ID50 (Human alphaherpesvirus 1 [1]) | ID50 (Human alphaherpesvirus 1 [2]) | ID50 [3] | pKa [4]
Nc1ncnc2c1ncn2[C@@H]1O[C@H](CO)[C@@H](O)[C@@H]1O [VIDARABINE] | 3.7 ×10⁻⁵ M | 1.5 ×10⁻⁵ M | – | –
O=c1[nH]c(=O)n([C@H]2C[C@H](O)[C@@H](CO)O2)cc1C(F)(F)F [TRIFLURIDINE] | 1.3 ×10⁻⁶ M | 6.6 ×10⁻⁷ M | – | –
O=c1[nH]c(=O)n([C@H]2C[C@H](O)[C@@H](CO)O2)cc1F [FLOXURIDINE] | 4 ×10⁻⁷ M | 1.6 ×10⁻⁷ M | – | –
O=c1[nH]c(=O)n([C@H]2C[C@H](O)[C@@H](CO)O2)cc1Cl [CHLORODEOXYURIDINE] | 7.6 ×10⁻⁷ M | 7.6 ×10⁻⁷ M | – | –
N#Cc1cn([C@@H]2O[C@H](CO)[C@@H](O)[C@H]2O)c(=O)[nH]c1=O | >7 ×10⁻⁴ M | 3.7 ×10⁻⁴ M | >7 ×10⁻⁴ M | –
N#Cc1cn([C@H]2C[C@H](O)[C@@H](CO)O2)c(=O)[nH]c1=O | >7 ×10⁻⁴ M | 1.6 ×10⁻⁴ M | – | 6.8
O=c1[nH]c(=O)n([C@H]2C[C@H](O)[C@@H](CO)O2)cc1I [IDOXURIDINE] | 5.7 ×10⁻⁷ M | 5.7 ×10⁻⁷ M | – | 8.2
O=c1[nH]c(=O)n([C@H]2C[C@H](O)[C@@H](CO)O2)cc1Br [BROXURIDINE] | 3.2 ×10⁻⁷ M | 3.2 ×10⁻⁷ M | – | –
